ChEMBL document CHEMBL1138232, “Optimization of naphthalimide-imidazoacridone with potent antitumor activity leading to clinical candidate (HKH40A, RTA 502)” (J Med Chem, 2007)

Experiments:
HCT-116 [1] = test: Growth inhibition of human HCT116 cells after 5 days by MTT assay; type: functional; settings: HCT-116, 120 h
Procedure, shortened: (§1)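 MTT assay after 5 day continuous exposure. GI50, TGI and LC50 calculated from the MTT data. Means ± SD of at least three independent experiments; coefficients of variation 10-20%. Compounds used as tri(methanesulfonate) salts.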

HT-29 [2] = test: Growth inhibition of human HT29 cells after 5 days by MTT assay; type: functional; settings: HT-29, 120 h; for CC50: read-out: LC50 (the source's name); procedure, shortened: as §1
[3] = Growth inhibition of human Hep3B cells after 5 days by MTT assay; type: functional, Hep 3B2; settings: 120 h; for CC50: read-out: LC50 (the source's name); procedure, shortened: as §1
HCT-116 [4] = test: Antitumor activity against human HCT116 cells expressing wild type p53; type: functional; settings: read-out: LC50 (the source's name)
Procedure, shortened: (§2)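 Compounds tested as tri(methanesulfonate) salts, soluble in water and dilute buffers. Human tumour cells carrying wild-type or mutated p53 were exposed for 5 days, and viability was read by MTT assay. GI50, TGI and LC50 were calculated from the MTT data. Values are means ± SD of at least three independent experiments, with coefficients of variation of 10–20%.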

RKO = test: Antitumor activity against human RKO cells expressing wild type p53; type: functional; settings: read-out: LC50 (the source's name); procedure, shortened: as §2
COLO 205 = test: Antitumor activity against human Colo205 cells expressing mutated p53; type: functional, cell-based; procedure, shortened: as §2
HT-29 [5] = test: Antitumor activity against HT29 cells expressing mutated p53; type: functional, cell-based; settings: Homo sapiens; procedure, shortened: as §2
ASPC1 = test: Antitumor activity against p53 null human ASPC1 cells; type: functional, cell-based
[6] = Antitumor activity against human 10.05 cells expressing mutated p53; type: functional, cell-based; procedure, shortened: as §2
PC-3 = test: Antitumor activity against PC3 cells expressing mutated p53; type: functional, cell-based; settings: Homo sapiens; procedure, shortened: as §2
HCT-116 [7] = test: Cell cycle arrest in HCT116 cells assessed as accumulation at Sub G1 phase at 50 nM after 72 hrs; type: functional, Homo sapiens
Procedure, shortened: (§3)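 HCT116 cells exposed to 50 nM drug for 72 h, then cell-cycle distribution analysed. Sub-G1, G1, S and G2/M fractions reported as percent of cells, with untreated control cells for comparison.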

HCT-116 [8] = test: Cell cycle arrest in HCT116 cells assessed as accumulation at G1 phase at 50 nM after 72 hrs; type: functional, Homo sapiens; procedure, shortened: as §3
HCT-116 [9] = test: Cell cycle arrest in HCT116 cells assessed as accumulation at S phase at 50 nM after 72 hrs; type: functional, Homo sapiens; procedure, shortened: as §3
HCT-116 [10] = test: Cell cycle arrest in HCT116 cells assessed as accumulation at G2/M phase at 50 nM after 72 hrs; type: functional, Homo sapiens; procedure, shortened: as §3
MIA PaCa-2 = test: Inhibition of tumor growth in PaCa2 cells xenografted nu/nu mouse at 80 mg/kg; type: functional, Homo sapiens; settings: read-out: TGI
Procedure, shortened: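 PaCa-2 tumour fragments implanted on the flank of nu/nu mice, 10 per group. Intraperitoneal treatment, Q3Dx4, started 12 days post-inoculation at 80 mm3 tumour volume. Tumour growth inhibition measured.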

Compound	GI50 (HCT-116 [1])	LC50 (HCT-116 [1])	GI50 (HT-29 [2])	CC50 (HT-29 [2])	GI50 [3]	CC50 [3]	further results
O=C1c2cccc3cccc(c23)C(=O)N1CCCN1CCN(CCCNc2ccc3ncn4c5ccccc5c(=O)c2c34)CC1	15 nM	1000 nM	11 nM	1000 nM	22 nM	1000 nM	–
COc1ccc2c(c1)c(=O)c1c(NCCCN3CCN(CCCN4C(=O)c5cccc6cccc(c56)C4=O)CC3)ccc3ncn2c31	3.5 nM	70 nM	3 nM	1000 nM	3.5 nM	330 nM	–
Nc1cc2c3c(cccc3c1)C(=O)N(CCCN1CCN(CCCNc3ccc4ncn5c6ccc(F)cc6c(=O)c3c45)CC1)C2=O	2.2 nM	80 nM	8 nM	750 nM	–	–	–
O=C1c2cccc3cc([N+](=O)[O-])cc(c23)C(=O)N1CCCN1CCN(CCCNc2ccc3ncn4c5ccccc5c(=O)c2c34)CC1	1 nM	40 nM	2 nM	550 nM	4 nM	380 nM	CC50 (HCT-116 [4]): 40 nM; CC50 (RKO): 40 nM; IC50 (COLO 205): 500 nM; IC50 (HT-29 [5]): 550 nM; IC50 (ASPC1): 350 nM; IC50 [6]: 300 nM; IC50 (PC-3): > 1000 nM; Activity (HCT-116 [7]): 15.5%; Activity (HCT-116 [8]): 37.9%; Activity (HCT-116 [9]): 1.3%; Activity (HCT-116 [10]): 45%
O=C1c2cccc3cc([N+](=O)[O-])cc(c23)C(=O)N1CCCN1CCN(CCCNc2ccc3ncn4c5ccc(F)cc5c(=O)c2c34)CC1	1 nM	40 nM	2 nM	600 nM	4 nM	400 nM	–
Cc1ccc2c(c1)c(=O)c1c(NCCCN3CCN(CCCN4C(=O)c5cccc6cc([N+](=O)[O-])cc(c56)C4=O)CC3)ccc3ncn2c31	3.5 nM	30 nM	–	–	–	–	–
Cc1cccc2c1c(=O)c1c(NCCCN3CCN(CCCN4C(=O)c5cccc6cc([N+](=O)[O-])cc(c56)C4=O)CC3)ccc3ncn2c31	3 nM	30 nM	–	–	–	–	–
O=C1c2cccc3c([N+](=O)[O-])ccc(c23)C(=O)N1CCCN1CCN(CCCNc2ccc3ncn4c5ccccc5c(=O)c2c34)CC1	5.5 nM	> 1000 nM	15 nM	1000 nM	18 nM	1000 nM	–
COc1ccc2c(c1)c(=O)c1c(NCCCN3CCN(CCCN4C(=O)c5cccc6c([N+](=O)[O-])ccc(c56)C4=O)CC3)ccc3ncn2c31	3 nM	350 nM	4 nM	1000 nM	5 nM	800 nM	–
Nc1ccn([C@@H]2O[C@H](CO)[C@@H](O)C2(F)F)c(=O)n1 [GEMCITABINE]	–	–	–	–	–	–	inhibition in vivo at 80 mg/kg (MIA PaCa-2): 85.3%
